Assay results reported in publication PMC9884086 (Journal of Medicinal Chemistry, 2023).

Key:
[1] = tested on: novel objection recognition in rats; test: Novel objection recognition assay; assay type: in vivo; conditions: for novel objection recognition: rats, vs vehicle, p <0.05
Method in brief: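 Rats dosed orally with test compound; donepezil 0.56 mg/kg as reference. Plasma was taken 1 h post dose at the end of the behavioral study (n = 4/group). Striatal PDE10A occupancy was derived from these end-of-study plasma exposures. Significance was tested against vehicle.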

[2] = target: Human PDE10A2 (Homo sapiens, UniProt Q9Y233); test: PDE10A fluorescence polarization; assay type: biochemical
Human PDE10A2, sequence (Q9Y233 267-1055): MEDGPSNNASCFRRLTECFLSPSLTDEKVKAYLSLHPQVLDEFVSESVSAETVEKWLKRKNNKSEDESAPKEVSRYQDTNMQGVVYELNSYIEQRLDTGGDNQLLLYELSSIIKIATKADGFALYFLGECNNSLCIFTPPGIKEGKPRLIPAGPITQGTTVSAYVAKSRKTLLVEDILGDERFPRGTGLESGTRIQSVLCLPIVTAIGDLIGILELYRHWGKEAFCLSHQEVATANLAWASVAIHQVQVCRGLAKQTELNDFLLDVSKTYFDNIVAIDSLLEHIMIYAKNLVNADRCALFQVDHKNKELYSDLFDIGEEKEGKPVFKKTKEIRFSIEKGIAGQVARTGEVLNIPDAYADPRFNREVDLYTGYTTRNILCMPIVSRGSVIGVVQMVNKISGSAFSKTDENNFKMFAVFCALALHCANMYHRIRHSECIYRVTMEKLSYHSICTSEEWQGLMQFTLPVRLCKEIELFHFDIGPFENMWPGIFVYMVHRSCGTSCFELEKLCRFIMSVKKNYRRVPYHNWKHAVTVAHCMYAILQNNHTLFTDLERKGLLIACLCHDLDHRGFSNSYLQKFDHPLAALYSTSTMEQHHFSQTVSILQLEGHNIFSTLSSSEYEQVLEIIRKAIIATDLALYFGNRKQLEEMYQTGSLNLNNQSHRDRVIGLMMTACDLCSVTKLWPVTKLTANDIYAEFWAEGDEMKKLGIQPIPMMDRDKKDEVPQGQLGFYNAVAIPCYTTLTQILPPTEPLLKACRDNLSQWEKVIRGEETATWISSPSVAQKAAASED

[3] = tested on: MK-801-induced locomotor activity in rats; test: MK-801-induced psychomotor; assay type: in vivo; conditions: MK-801 model, striatal occupancy derived from plasma exposures
[4] = Weight gain in rats; assay type: in vivo; conditions: data not shown
[5] = target: T1, PDE10A (Rattus norvegicus, UniProt Q9QYJ6); test: In vivo PDE10A enzyme occupancy in rat striatum with [3H]MK-8193; design: species or system Wistar–Hannover rats
T1 sequence (Q9QYJ6 1-794): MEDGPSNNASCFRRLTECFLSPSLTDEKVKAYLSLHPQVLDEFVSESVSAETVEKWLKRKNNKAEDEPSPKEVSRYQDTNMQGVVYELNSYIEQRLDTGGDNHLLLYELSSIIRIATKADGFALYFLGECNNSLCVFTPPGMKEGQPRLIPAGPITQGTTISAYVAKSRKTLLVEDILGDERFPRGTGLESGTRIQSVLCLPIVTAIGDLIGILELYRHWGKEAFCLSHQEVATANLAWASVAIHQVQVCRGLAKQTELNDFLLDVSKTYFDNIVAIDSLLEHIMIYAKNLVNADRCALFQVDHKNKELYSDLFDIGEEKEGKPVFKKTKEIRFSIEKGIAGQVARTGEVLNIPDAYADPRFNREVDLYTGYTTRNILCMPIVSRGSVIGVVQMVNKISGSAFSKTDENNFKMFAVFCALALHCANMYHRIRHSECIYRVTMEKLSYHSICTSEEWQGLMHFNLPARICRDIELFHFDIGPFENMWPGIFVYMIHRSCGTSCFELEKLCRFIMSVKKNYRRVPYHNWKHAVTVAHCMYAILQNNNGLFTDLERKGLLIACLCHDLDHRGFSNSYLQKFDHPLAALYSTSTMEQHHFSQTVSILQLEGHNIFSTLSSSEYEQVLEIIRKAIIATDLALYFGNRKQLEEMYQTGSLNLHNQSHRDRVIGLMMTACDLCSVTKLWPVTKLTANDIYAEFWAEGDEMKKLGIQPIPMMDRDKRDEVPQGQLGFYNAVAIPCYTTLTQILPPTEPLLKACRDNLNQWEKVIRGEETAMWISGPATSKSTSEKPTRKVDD

[6] = Passive permeability; assay type: in vitro ADME; conditions: not told
[7] = target: full length human PDE10A2 (Homo sapiens, UniProt Q9Y233); test: Surface plasmon resonance binding kinetics; conditions: SPR
full length human PDE10A2, sequence (Q9Y233 715-1055): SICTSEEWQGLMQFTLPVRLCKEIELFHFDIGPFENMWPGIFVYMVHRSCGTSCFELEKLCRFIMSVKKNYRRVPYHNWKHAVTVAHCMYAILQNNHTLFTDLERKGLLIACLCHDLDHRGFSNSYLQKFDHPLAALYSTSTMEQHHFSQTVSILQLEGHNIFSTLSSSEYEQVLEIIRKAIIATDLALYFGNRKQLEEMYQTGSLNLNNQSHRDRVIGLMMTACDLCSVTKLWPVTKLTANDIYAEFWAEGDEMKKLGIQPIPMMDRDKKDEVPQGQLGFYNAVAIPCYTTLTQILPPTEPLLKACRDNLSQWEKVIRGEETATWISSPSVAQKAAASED

[8] = tested on: 5-strain Ames test; test: Microbial mutagenesis assay; assay type: cell-based
[9] = tested on: acute episode of schizophrenia; conditions: patients experiencing an acute episode of schizophrenia; cited from earlier work
[10] = tested on: other PDE enzyme families (PDE1–PDE11); test: PDE selectivity over the other PDE enzyme families; assay type: biochemical; conditions: tables 1 and 2; over other PDEs
[11] = target: Iks (Homo sapiens, UniProt P51787); test: Ion channel profile, Iks; assay type: cell-based
Iks, sequence (P51787 whole entry): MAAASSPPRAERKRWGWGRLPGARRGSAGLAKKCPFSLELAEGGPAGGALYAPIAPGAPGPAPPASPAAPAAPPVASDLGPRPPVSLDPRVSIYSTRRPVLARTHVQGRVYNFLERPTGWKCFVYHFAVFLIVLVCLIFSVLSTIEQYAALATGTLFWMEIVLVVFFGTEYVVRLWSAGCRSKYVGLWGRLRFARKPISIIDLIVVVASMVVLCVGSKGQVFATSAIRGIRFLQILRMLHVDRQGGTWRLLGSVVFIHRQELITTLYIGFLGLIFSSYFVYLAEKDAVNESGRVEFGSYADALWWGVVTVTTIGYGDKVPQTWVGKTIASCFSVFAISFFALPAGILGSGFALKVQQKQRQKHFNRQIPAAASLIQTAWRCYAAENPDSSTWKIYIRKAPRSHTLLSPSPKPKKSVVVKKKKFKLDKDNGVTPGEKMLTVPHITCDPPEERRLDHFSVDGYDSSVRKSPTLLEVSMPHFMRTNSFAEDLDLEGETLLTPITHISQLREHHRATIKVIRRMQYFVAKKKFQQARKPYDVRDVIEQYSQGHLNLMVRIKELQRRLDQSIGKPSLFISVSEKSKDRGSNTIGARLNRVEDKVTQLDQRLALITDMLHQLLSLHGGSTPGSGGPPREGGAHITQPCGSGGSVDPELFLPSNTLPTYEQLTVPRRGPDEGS

[12] = tested on: Chinese hamster ovary cells; test: Assay for chromosomal aberrations; assay type: cell-based
[13] = tested on: catalepsy in the rats; test: Catalepsy in rats; assay type: in vivo; conditions: compared with atypical antipsychotics, data not shown
[14] = tested on: circulating levels of prolactin; test: Circulating prolactin in rats; assay type: in vivo; conditions: data not shown

For COc1cc2c(cc1OC)C(=O)C(CC1CCN(Cc3ccccc3)CC1)C2 (stereo not shown) [donepezil, reference compound], the novel objection recognition ([1]; positive control 0.56 mg/kg) was “significantly improved recognition”.
For Cc1c(Cl)nc(C2CC2)nc1Cl [Compound 1], the “LBE (ligand binding efficiency)” value [2] was 0.57.
For Cc1ccc([C@H]2C[C@@H]2COc2cc(NCc3nnc(C)s3)nc(C)n2)nc1 [Compound 18, 2-Methyl-N-((5-methyl-1,3,4-thiadiazol-2-yl)methyl)-6-(((1S,2S)-2-(5-methylpyridin-2-yl)cyclopropyl)methoxy)pyrimidin-4-amine], the “enzyme occupancy at which efficacy was observed (and above)” value [3] was “approximately 25%”, the weight gain [4] was “reduced weight gain” and the EC50 [5] was 52 nM. For the same compound, the “maximal enzyme occupancy in the rat striatum” value ([5]; PO, higher plasma concentrations) was “full enzyme occupancy”, the “enzyme occupancy at which significant effects were achieved (and above)” value ([1]; novel objection recognition, striatal occupancy derived from plasma exposures) was “approximately 29%” and the novel objection recognition ([1]; 0.16 and 0.25 mg/kg PO) was “efficacious”. For the same compound, the novel objection recognition ([1]; 0.16 and 0.25 mg/kg PO, listed as MK-8189 (18)) was “significantly improved recognition”, the Papp [6] was 35.4 to 42.6 ×10⁻⁶ cm/s and the on-rate [7] was ~8.0 × 10^7 M^–1·s^–1. For the same compound, the reversibility of binding [7] was “completely reversible”, the “in vitro half-life on the enzyme” value ([7]; 25 °C) was about 6.7 min and the “microbial mutagenesis (5-strain Ames test)” value [8] was “negative”. The “antipsychotic efficacy, initial proof of concept” value [9] was “evidence for antipsychotic efficacy”, the PDE selectivity [10] was > 500,000 and the IC50 [11] was over 30000 nM. The “LBE (ligand binding efficiency)” value [2] was 0.54, the “LLE (ligand-lipophilicity efficiency)” value [2] was 7.8 and the “chromosomal aberrations in Chinese hamster ovary cells” value [12] was “negative”. The “therapeutic window between antipsychotic-like effects and catalepsy” value [13] was “larger therapeutic window” and the “effect on circulating levels of prolactin” value [14] was “lack of effect”.
